{"source": "ChEMBL document CHEMBL1155439", "about": "“Transient receptor potential ankyrin 1 (TRPA1) channel as emerging target for novel analgesics and anti-inflammatory agents” (J Med Chem, 2010)", "key": {"[1]": {"target": "T1, Transient receptor potential cation channel subfamily A member 1 (Homo sapiens, UniProt O75762)", "T1 sequence (O75762 whole entry)": "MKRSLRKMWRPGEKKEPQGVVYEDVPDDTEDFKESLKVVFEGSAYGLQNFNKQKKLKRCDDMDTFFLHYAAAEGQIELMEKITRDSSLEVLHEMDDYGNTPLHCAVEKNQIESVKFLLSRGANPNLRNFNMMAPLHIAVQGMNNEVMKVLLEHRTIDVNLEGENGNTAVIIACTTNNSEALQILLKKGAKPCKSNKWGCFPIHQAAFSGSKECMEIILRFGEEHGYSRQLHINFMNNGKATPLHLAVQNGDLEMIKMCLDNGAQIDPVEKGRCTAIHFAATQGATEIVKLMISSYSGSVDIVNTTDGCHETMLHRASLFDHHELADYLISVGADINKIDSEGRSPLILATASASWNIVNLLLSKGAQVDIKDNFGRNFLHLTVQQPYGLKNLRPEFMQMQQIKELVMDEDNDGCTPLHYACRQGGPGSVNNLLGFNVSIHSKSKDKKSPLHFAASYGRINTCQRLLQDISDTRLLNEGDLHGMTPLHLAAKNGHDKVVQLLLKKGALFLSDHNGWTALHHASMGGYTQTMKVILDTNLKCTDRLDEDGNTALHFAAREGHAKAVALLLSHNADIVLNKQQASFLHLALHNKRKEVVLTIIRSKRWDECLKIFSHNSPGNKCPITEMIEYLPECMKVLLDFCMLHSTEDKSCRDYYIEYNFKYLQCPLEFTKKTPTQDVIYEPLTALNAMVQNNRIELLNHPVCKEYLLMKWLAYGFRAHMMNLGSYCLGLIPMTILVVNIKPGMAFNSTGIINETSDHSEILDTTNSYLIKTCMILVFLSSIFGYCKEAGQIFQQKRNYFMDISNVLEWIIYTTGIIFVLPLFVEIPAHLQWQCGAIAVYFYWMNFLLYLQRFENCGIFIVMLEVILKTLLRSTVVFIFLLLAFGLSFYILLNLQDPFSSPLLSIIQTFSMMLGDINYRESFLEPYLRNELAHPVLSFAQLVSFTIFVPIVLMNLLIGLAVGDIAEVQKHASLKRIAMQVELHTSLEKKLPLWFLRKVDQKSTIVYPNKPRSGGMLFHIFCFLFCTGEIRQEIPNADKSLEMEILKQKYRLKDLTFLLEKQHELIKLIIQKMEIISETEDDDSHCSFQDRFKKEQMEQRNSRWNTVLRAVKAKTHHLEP", "test": "Agonist activity at human TRPA1 channel expressed in HEK293 cells assessed as increase in membrane currents", "assay_type": "functional, cell-based"}, "[2]": {"target": "T1, Transient receptor potential cation channel subfamily A member 1", "test": "Antagonist activity at TRPA1 channel at 10 uM", "assay_type": "functional"}, "[3]": {"target": "T1, Transient receptor potential cation channel subfamily A member 1", "test": "Antagonist activity at TRPA1 channel at 1 uM", "assay_type": "functional"}, "[4]": {"target": "T1, Transient receptor potential cation channel subfamily A member 1", "test": "Antagonist activity at TRPA1 channel", "assay_type": "functional"}, "[5]": {"target": "Transient receptor potential cation channel subfamily V member 1 (Rattus norvegicus, UniProt O35433)", "test": "Activation of rat TRPV1 channel"}, "[6]": {"target": "T1, Transient receptor potential cation channel subfamily A member 1", "test": "Agonist activity at human TRPA1 channel expressed in HEK293 cells assessed as increase in intracellular calcium influx", "assay_type": "functional, cell-based"}, "[7]": {"target": "Transient receptor potential cation channel subfamily M member 8 (Homo sapiens, UniProt Q7Z2W7)", "sequence (Q7Z2W7 whole entry)": "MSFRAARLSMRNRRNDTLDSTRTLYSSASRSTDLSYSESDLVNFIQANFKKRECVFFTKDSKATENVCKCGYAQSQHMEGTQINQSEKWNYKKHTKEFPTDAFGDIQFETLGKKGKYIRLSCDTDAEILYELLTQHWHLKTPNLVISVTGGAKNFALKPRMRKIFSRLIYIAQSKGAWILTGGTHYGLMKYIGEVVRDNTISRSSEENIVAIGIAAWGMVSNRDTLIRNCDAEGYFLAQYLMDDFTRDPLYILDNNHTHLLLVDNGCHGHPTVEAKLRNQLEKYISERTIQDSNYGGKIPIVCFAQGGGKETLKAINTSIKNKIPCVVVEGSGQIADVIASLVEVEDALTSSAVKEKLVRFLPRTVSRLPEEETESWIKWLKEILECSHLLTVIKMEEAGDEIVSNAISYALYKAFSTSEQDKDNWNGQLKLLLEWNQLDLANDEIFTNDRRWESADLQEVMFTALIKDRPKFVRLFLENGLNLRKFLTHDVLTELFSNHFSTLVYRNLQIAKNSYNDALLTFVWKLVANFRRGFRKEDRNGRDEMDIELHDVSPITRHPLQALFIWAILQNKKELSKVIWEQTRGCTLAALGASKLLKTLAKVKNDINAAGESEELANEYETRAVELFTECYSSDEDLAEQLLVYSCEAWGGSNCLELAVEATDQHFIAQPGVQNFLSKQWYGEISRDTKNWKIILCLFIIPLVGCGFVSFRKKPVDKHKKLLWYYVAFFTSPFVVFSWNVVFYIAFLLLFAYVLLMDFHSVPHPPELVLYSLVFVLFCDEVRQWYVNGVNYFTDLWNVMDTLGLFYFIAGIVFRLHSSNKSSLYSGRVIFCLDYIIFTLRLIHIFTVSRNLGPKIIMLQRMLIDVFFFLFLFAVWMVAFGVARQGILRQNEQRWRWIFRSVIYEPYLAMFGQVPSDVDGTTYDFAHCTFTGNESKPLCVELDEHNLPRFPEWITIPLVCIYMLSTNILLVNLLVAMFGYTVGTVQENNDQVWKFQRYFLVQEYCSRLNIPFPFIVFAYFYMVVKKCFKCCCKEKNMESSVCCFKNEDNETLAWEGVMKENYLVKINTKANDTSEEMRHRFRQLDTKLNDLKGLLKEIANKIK", "test": "Activation of TRPM8 channel"}, "[8]": {"target": "T1, Transient receptor potential cation channel subfamily A member 1", "test": "Agonist activity at human TRPA1 channel expressed in CHO cells assessed as increase in intracellular calcium levels", "assay_type": "functional, cell-based"}, "[9]": {"target": "T2, Transient receptor potential cation channel subfamily A member 1 (Rattus norvegicus, UniProt Q6RI86)", "T2 sequence (Q6RI86 whole entry)": "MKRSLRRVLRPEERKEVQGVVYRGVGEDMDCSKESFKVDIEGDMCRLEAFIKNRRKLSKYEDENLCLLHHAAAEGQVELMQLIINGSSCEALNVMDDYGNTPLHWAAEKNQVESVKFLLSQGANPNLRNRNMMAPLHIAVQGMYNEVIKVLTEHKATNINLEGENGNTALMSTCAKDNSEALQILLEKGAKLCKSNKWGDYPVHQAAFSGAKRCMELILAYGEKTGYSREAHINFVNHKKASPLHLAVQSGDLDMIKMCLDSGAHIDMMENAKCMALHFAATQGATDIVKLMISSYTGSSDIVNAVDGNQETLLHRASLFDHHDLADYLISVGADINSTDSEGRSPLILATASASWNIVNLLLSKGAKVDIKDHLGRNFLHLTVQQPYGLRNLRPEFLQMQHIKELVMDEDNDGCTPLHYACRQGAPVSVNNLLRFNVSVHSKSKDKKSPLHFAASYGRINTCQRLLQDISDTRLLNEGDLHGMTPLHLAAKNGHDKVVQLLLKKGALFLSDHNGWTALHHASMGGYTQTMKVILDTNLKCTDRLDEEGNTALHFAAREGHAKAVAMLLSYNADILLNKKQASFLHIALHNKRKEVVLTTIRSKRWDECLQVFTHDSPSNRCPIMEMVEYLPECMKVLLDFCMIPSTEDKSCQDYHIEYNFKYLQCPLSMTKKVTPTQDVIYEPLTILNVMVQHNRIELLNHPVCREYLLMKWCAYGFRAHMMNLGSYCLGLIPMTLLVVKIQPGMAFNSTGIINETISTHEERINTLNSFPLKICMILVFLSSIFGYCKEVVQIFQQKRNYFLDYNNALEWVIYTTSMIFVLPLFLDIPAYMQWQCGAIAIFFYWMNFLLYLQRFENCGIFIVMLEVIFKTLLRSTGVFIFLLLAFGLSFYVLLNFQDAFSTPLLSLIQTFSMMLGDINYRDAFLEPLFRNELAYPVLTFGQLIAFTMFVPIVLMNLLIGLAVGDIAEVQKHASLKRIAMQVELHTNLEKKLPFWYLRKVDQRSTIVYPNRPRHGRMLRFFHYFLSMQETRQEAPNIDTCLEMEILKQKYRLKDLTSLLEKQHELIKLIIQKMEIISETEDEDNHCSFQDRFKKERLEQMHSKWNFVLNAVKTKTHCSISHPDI", "test": "Agonist activity at TRPA1 channel in rat DRG neurons assessed as increase in intracellular calcium influx", "assay_type": "functional, cell-based"}, "[10]": {"target": "T1, Transient receptor potential cation channel subfamily A member 1", "test": "Antagonist activity at human TRPA1 channel assessed as inhibition of allyl isothiocyanate-induced intracellular calcium influx", "assay_type": "functional, cell-based"}, "[11]": {"target": "T3, Transient receptor potential cation channel subfamily A member 1 (Mus musculus, UniProt Q8BLA8)", "T3 sequence (Q8BLA8 whole entry)": "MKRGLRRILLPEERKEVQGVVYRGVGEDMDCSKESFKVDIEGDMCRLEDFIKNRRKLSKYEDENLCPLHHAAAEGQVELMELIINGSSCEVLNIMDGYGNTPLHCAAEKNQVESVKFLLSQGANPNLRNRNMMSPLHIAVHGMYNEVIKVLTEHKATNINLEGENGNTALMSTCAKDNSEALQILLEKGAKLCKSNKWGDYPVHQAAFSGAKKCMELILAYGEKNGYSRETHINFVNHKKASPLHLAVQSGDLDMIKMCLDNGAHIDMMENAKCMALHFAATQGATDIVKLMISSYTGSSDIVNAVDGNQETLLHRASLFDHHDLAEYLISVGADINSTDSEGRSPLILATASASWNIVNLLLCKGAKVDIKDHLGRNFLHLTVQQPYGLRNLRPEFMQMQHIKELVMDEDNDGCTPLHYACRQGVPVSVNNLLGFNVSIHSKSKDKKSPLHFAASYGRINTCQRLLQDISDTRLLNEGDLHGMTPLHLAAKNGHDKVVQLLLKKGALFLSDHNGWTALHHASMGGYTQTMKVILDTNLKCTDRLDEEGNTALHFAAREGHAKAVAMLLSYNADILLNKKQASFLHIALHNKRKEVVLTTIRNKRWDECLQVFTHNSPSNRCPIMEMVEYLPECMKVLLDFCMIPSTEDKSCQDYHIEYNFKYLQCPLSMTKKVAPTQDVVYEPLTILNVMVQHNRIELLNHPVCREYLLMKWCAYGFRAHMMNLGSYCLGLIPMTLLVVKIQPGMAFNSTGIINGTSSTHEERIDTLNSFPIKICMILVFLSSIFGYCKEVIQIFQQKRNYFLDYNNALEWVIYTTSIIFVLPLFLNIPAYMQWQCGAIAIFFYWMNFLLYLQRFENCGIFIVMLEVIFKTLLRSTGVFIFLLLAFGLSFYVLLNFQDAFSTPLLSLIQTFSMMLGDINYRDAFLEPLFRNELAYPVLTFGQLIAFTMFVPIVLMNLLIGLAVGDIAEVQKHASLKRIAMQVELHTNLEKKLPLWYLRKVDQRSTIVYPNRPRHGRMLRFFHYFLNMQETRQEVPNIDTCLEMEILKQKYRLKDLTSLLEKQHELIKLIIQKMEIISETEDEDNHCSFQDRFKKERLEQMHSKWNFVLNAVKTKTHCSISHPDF", "test": "Antagonist activity at mouse TRPA1 channel expressed in CHO cells assessed as blockade of agonist-induced whole cell conductance by electrophysiology", "assay_type": "functional, cell-based"}, "[12]": {"target": "T2, Transient receptor potential cation channel subfamily A member 1", "test": "Agonist activity at rat TRPA1 channel expressed in HEK293 cells assessed as increase in intracellular calcium influx", "assay_type": "functional, cell-based"}, "[13]": {"target": "T1, Transient receptor potential cation channel subfamily A member 1", "test": "Antagonist activity at human TRPA1 channel expressed in CHO cells assessed as inhibition of cinnamaldehyde-induced intracellular calcium influx", "assay_type": "functional, cell-based"}, "[14]": {"target": "T1, Transient receptor potential cation channel subfamily A member 1", "test": "Activation of TRPA1 channel", "summary_of_the_method": "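Cell lines transfected with TRPA1 and loaded with a calcium-sensitive dye, read on FLIPR. Calcium influx is counted as the change in fluorescence above background. Each material was tested by preincubation or by direct addition. Calcium counts are expressed as a percentage of the control calcium count.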"}, "[15]": {"target": "T1, Transient receptor potential cation channel subfamily A member 1", "test": "Agonist activity at human TRPA1 channel in HEK293 cells assessed as increase in intracellular calcium influx by radiometric Ca2+ imaging", "assay_type": "functional, cell-based"}, "[16]": {"target": "T3, Transient receptor potential cation channel subfamily A member 1", "test": "Agonist activity at mouse TRPA1 channel expressed in CHO cells assessed as increase in intracellular calcium influx", "assay_type": "functional, cell-based"}}, "data": [{"smiles": "CC(C)CN1C(=O)/C(=C/C(=O)O)c2cccc(F)c21", "values": [{"measurement": "EC50", "setting": "[1]", "value": 830, "unit": "nM"}]}, {"smiles": "CN1C(=O)c2cccc(CC(=O)Nc3nc(-c4cc(F)c(OC(F)F)c(F)c4)cs3)c2C1=O", "values": [{"measurement": "inhibition", "setting": "[2]", "value": 99, "unit": "%"}, {"measurement": "inhibition", "setting": "[3]", "value": 92, "unit": "%"}]}, {"smiles": "O=C(O)/C=C1/C(=O)N(CC2CCC2)c2c(F)cccc21", "values": [{"measurement": "EC50", "setting": "[1]", "value": 1160, "unit": "nM"}]}, {"smiles": "Cc1cc(-c2csc(NC(=O)Cc3cccc4c3C(=O)N(C)C4=O)n2)ccc1Cl", "values": [{"measurement": "IC50", "setting": "[4]", "value": 250, "unit": "nM"}, {"measurement": "inhibition", "setting": "[2]", "value": 91, "unit": "%"}, {"measurement": "inhibition", "setting": "[3]", "value": 83, "unit": "%"}]}, {"smiles": "C=CCS[S+]([O-])CC=C", "note": "(centres undefined) [ALLICIN]", "values": [{"measurement": "EC50", "setting": "[5]", "value": 51.2, "unit": "µM"}]}, {"smiles": "O=C1NC(c2cccc([N+](=O)[O-])c2)=CCN1c1ccccc1O", "note": "[ICILLIN]", "values": [{"measurement": "EC50", "setting": "[6]", "value": 100, "unit": "µM"}, {"measurement": "EC50", "setting": "[7]", "value": 60, "unit": "nM"}]}, {"smiles": "NC(=O)/C=C1/C(=O)N(CC2CCCC2)c2c(F)cccc21", "values": [{"measurement": "EC50", "setting": "[1]", "value": 660, "unit": "nM"}]}, {"smiles": "CC1(C)CCC[C@]2(C)[C@@H](CC/C=C(/C=O)CC=O)[C@@H](C=O)CC[C@@H]12", "note": "[MIOGATRIAL]", "values": [{"measurement": "EC50", "setting": "[8]", "value": 0.13, "unit": "µM"}]}, {"smiles": "CCCCCC(O)/C=C/C=O", "note": "(centres undefined) [4-HYDROXYNON-2-ENAL]", "values": [{"measurement": "EC50", "setting": "[9]", "value": 19.9, "unit": "µM"}]}, {"smiles": "Cn1c(=O)c2c(ncn2CC(=O)Nc2nc(-c3cccc(Cl)c3)cs2)n(C)c1=O", "values": [{"measurement": "IC50", "setting": "[10]", "value": "< 1000", "unit": "nM"}]}, {"smiles": "CC1CCC(C(C)C)C(O)C1", "note": "(centres undefined) [MENTHOL]", "values": [{"measurement": "EC50", "setting": "[11]", "value": 56, "unit": "µM"}]}, {"smiles": "CC(C)=CCC/C(C)=C/CC/C(C)=C/CSc1ccccc1C(=O)O", "note": "[SALIRASIB]", "values": [{"measurement": "EC50", "setting": "[8]", "value": 5, "unit": "µM"}]}, {"smiles": "CCOc1ccccc1-c1csc(NC(=O)Cn2cnc3c2c(=O)n(C)c(=O)n3C)n1", "values": [{"measurement": "IC50", "setting": "[10]", "value": "< 1000", "unit": "nM"}]}, {"smiles": "NC(=O)c1cccc(-c2cccc(OC(=O)NC3CCCCC3)c2)c1", "note": "[URB-597]", "values": [{"measurement": "EC50", "setting": "[6]", "value": 24.5, "unit": "µM"}]}, {"smiles": "O=C(O)/C=C1/C(=O)N(CC2CCCC2)c2ccccc21", "values": [{"measurement": "EC50", "setting": "[1]", "value": 3000, "unit": "nM"}]}, {"smiles": "CCCCCc1cc(O)c(C/C=C(\\C)CCC=C(C)C)c(O)c1", "note": "[CANNABIGEROL]", "values": [{"measurement": "EC50", "setting": "[12]", "value": 3400, "unit": "nM"}]}, {"smiles": "CN1C(=O)c2cccc(CC(=O)Nc3nc(-c4cc(F)c(C(F)(F)F)c(F)c4)cs3)c2C1=O", "values": [{"measurement": "IC50", "setting": "[4]", "value": 250, "unit": "nM"}, {"measurement": "inhibition", "setting": "[2]", "value": 100, "unit": "%"}, {"measurement": "inhibition", "setting": "[3]", "value": 92, "unit": "%"}]}, {"smiles": "CN1C(=O)c2cccc(CC(=O)Nc3nc(-c4ccc(C(F)(F)F)c(F)c4)cs3)c2C1=O", "values": [{"measurement": "inhibition", "setting": "[2]", "value": 100, "unit": "%"}, {"measurement": "inhibition", "setting": "[3]", "value": 97, "unit": "%"}]}, {"smiles": "CCN(CC)C(=S)SSC(=S)N(CC)CC", "values": [{"measurement": "EC50", "setting": "[8]", "value": 3, "unit": "µM"}]}, {"smiles": "CCC(=N\\O)/C(C)=C/c1ccc(C)nc1", "values": [{"measurement": "IC50", "setting": "[13]", "value": "> 100", "unit": "µM"}]}, {"smiles": "CC1(C)CCC[C@@]2(C)[C@H]1CC[C@@]1(CO1)[C@@H]2CC/C=C(/C=O)CC=O", "note": "[MIOGADIAL]", "values": [{"measurement": "EC50", "setting": "[8]", "value": 0.2, "unit": "µM"}]}, {"smiles": "O=C1/C(=C/c2nccs2)c2ccccc2N1Cc1ccccc1", "values": [{"measurement": "EC50", "setting": "[1]", "value": 5650, "unit": "nM"}]}, {"smiles": "Cn1c(=O)c2c(ncn2CC(=O)Nc2nc(-c3ccc(Br)cc3)cs2)n(C)c1=O", "values": [{"measurement": "IC50", "setting": "[10]", "value": "< 1000", "unit": "nM"}]}, {"smiles": "C=CC=O", "note": "[ACROLEIN]", "values": [{"measurement": "EC50", "setting": "[14]", "value": 800, "unit": "nM"}]}, {"smiles": "COC(=O)c1cccc(CN2C(=O)/C(=C/C(N)=O)c3ccccc32)c1", "values": [{"measurement": "EC50", "setting": "[1]", "value": 1200, "unit": "nM"}]}, {"smiles": "C=C(C)[C@@H]1CCC(C)=C[C@H]1c1c(O)cc(CCCCC)c(C(=O)O)c1O", "note": "[CANNABIDIOLIC ACID]", "values": [{"measurement": "EC50", "setting": "[12]", "value": 12000, "unit": "nM"}]}, {"smiles": "CCCCCCCC/C=C(\\CCCCCCCC(=O)O)[N+](=O)[O-]", "note": "[NITROLEIC ACID]", "values": [{"measurement": "EC50", "setting": "[15]", "value": 1000, "unit": "nM"}]}, {"smiles": "CO/C(O)=C1\\C(C)=NC(C)=C([N+](=O)[O-])[C@H]1c1ccccc1C(F)(F)F", "values": [{"measurement": "EC50", "setting": "[16]", "value": 41.5, "unit": "µM"}]}, {"smiles": "CN1C(=O)c2cccc(CC(=O)Nc3nc(-c4cccc(C(F)(F)F)c4)cs3)c2C1=O", "values": [{"measurement": "IC50", "setting": "[4]", "value": 500, "unit": "nM"}, {"measurement": "inhibition", "setting": "[2]", "value": 96, "unit": "%"}, {"measurement": "inhibition", "setting": "[3]", "value": 60, "unit": "%"}]}, {"smiles": "CCCCCc1cc(O)c2c(c1C(=O)O)OC(C)(C)[C@@H]1CCC(C)=C[C@@H]21", "note": "[TETRAHYDROCANNABINOL ACID]", "values": [{"measurement": "EC50", "setting": "[12]", "value": 240, "unit": "nM"}]}, {"smiles": "CN1C(=O)c2cccc(CC(=O)Nc3nc(-c4ccc(I)cc4)cs3)c2C1=O", "values": [{"measurement": "IC50", "setting": "[4]", "value": "< 250", "unit": "nM"}, {"measurement": "inhibition", "setting": "[2]", "value": 95, "unit": "%"}, {"measurement": "inhibition", "setting": "[3]", "value": 76, "unit": "%"}]}, {"smiles": "COCCOC(=O)C1=C(C)NC(C)=C(C(=O)OC(C)C)C1c1cccc([N+](=O)[O-])c1", "note": "(centres undefined) [NIMODIPINE]", "values": [{"measurement": "EC50", "setting": "[16]", "value": 0.8, "unit": "µM"}]}, {"smiles": "CCC(=N\\O)/C(C)=C/c1cncc2ccccc12", "values": [{"measurement": "IC50", "setting": "[13]", "value": "> 100", "unit": "µM"}]}, {"smiles": "CN1C(=O)c2cccc(CC(=O)Nc3nc(-c4ccc(Cl)cc4)cs3)c2C1=O", "values": [{"measurement": "IC50", "setting": "[4]", "value": 500, "unit": "nM"}, {"measurement": "inhibition", "setting": "[2]", "value": 93, "unit": "%"}, {"measurement": "inhibition", "setting": "[3]", "value": 39, "unit": "%"}]}, {"smiles": "CCCCC(CC)C1NC(=O)N(SC(Cl)(Cl)Cl)C1=O", "note": "(centres undefined) [CHLORDANTOIN]", "values": [{"measurement": "EC50", "setting": "[8]", "value": 3, "unit": "µM"}]}, {"smiles": "O=C(O)/C=C1/C(=O)N(CC2CCCC2)c2c(F)cccc21", "values": [{"measurement": "EC50", "setting": "[1]", "value": 510, "unit": "nM"}]}, {"smiles": "CCC(CC)CN1C(=O)/C(=C/C(=O)N2CCOCC2)c2cccc(F)c21", "values": [{"measurement": "EC50", "setting": "[1]", "value": 1290, "unit": "nM"}]}, {"smiles": "O=C(O)/C=C1/C(=O)N(CC2CCCCC2)c2ccccc21", "values": [{"measurement": "EC50", "setting": "[1]", "value": 4400, "unit": "nM"}]}, {"smiles": "C=CCSSSCC=C", "note": "[ALLITRIDIN]", "values": [{"measurement": "EC50", "setting": "[8]", "value": 0.49, "unit": "µM"}]}, {"smiles": "C=CCSCC=C", "note": "[DIALLYL SULFIDE]", "values": [{"measurement": "EC50", "setting": "[8]", "value": 254, "unit": "µM"}]}, {"smiles": "C=C(C)[C@@H]1CCC(C)=C[C@H]1c1c(O)cc(CCCCC)cc1O", "note": "[CANNABIDIOL]", "values": [{"measurement": "EC50", "setting": "[12]", "value": 96, "unit": "nM"}]}]}
